{
  "source": "ChEMBL document CHEMBL3272018",
  "about": "“Synthesis of aziridinylallylaminophosphine oxides and sulfides as potential adjuvant cancer chemotherapeutic agents” (J Med Chem, 1976)",
  "key": {"Rattus norvegicus [1]": {"test_system": "Rattus norvegicus", "assay": "Toxicity in rat allografted with cytoxan-resistant rat Walker 256 cells intramuscularly assessed as change in body weight at 0.12 mg/kg, qd administered for 5 days", "type": "organism-based", "parameters": "dose 0.12 mg/kg, route intramuscular", "conditions": "in vivo, im, 120 h", "in_short": "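Cytoxan-resistant Walker 256 solid tumour in rats, one injection daily for 5 days. Toxicity is the average net body-weight change of the treated group minus that of the untreated controls, in grams.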"}, "W256 [2]": {"test_system": "W256", "assay": "Antitumor activity against cytoxan-resistant rat Walker 256 cells intramuscularly allografted in rat assessed as survival rate at 0.12 mg/kg, qd administered for 5 days", "type": "functional, organism-based", "parameters": "dose 0.12 mg/kg", "in_short": "(§1)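 Rats bearing Walker 256 carcinoma as a solid tumor; lines 1-8 use a cytoxan-resistant Walker 256 subline. Dosed once daily for 5 days. Treated (T) and untreated control (C) groups are compared, and the response is given as T/C percentage, reflecting increase in survival time. Host weight change is the average weight change of the test group minus that of the controls, in grams.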"}, "Rattus norvegicus [3]": {"test_system": "Rattus norvegicus", "assay": "Toxicity in rat allografted with cytoxan-resistant rat Walker 256 cells intramuscularly assessed as change in body weight at 1 mg/kg, qd administered for 5 days", "type": "organism-based", "parameters": "dose 1 mg/kg, route intramuscular", "conditions": "in vivo, im, 120 h", "in_short": "(§2)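 Walker 256 carcinoma solid-tumour system in rats (parent line, or the line resistant to cytoxan). Dosing was one injection per day for 5 days. Toxicity was taken as the average net body-weight change of the treated group minus the average net weight change of the untreated tumour-bearing controls, in grams.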"}, "Rattus norvegicus [4]": {"test_system": "Rattus norvegicus", "assay": "Toxicity in rat allografted with cytoxan-resistant rat Walker 256 cells intramuscularly assessed as change in body weight at 2 mg/kg, qd administered for 5 days", "type": "organism-based", "parameters": "dose 2 mg/kg, route intramuscular", "conditions": "in vivo, im, 120 h", "in_short": "as §2"}, "Rattus norvegicus [5]": {"test_system": "Rattus norvegicus", "assay": "Toxicity in rat allografted with rat Walker 256 cells intramuscularly assessed as change in body weight at 0.25 mg/kg, qd administered for 5 days", "type": "organism-based", "parameters": "dose 0.25 mg/kg, route intramuscular", "conditions": "in vivo, im, 120 h", "in_short": "as §2"}, "Rattus norvegicus [6]": {"test_system": "Rattus norvegicus", "assay": "Toxicity in rat allografted with rat Walker 256 cells intramuscularly assessed as change in body weight at 0.125 mg/kg, qd administered for 5 days", "type": "organism-based", "parameters": "dose 0.125 mg/kg, route intramuscular", "conditions": "in vivo, im, 120 h", "in_short": "as §2"}, "Rattus norvegicus [7]": {"test_system": "Rattus norvegicus", "assay": "Toxicity in rat allografted with rat Walker 256 cells intramuscularly assessed as change in body weight at 1 mg/kg, qd administered for 5 days", "type": "organism-based", "parameters": "dose 1 mg/kg, route intramuscular", "conditions": "in vivo, im, 120 h", "in_short": "as §2"}, "W256 [8]": {"test_system": "W256", "assay": "Antitumor activity against cytoxan-resistant rat Walker 256 cells intramuscularly allografted in rat assessed as survival rate at 0.5 mg/kg, qd administered for 5 days", "type": "functional, organism-based", "parameters": "dose 0.5 mg/kg", "in_short": "as §1"}, "W256 [9]": {"test_system": "W256", "assay": "Antitumor activity against rat Walker 256 cells intramuscularly allografted in rat assessed as tumor growth inhibition", "type": "functional", "conditions": "W256, im", "in_short": "(§3)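 Dosed once daily for 5 days. Response is tumor progression in treated (T) versus untreated control (C) animals, expressed as T/C percentage. Host weight change is reported as the average net weight change of the test group minus that of the controls, in grams.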"}, "W256 [10]": {"test_system": "W256", "assay": "Antitumor activity against cytoxan-resistant rat Walker 256 cells intramuscularly allografted in rat assessed as tumor growth inhibition at 2 mg/kg, qd administered for 5 days relative to control", "type": "functional", "conditions": "W256, im, 120 h, route intramuscular, read-out: TGI", "in_short": "as §3"}, "W256 [11]": {"test_system": "W256", "assay": "Antitumor activity against rat Walker 256 cells intramuscularly allografted in rat assessed as tumor growth inhibition at 0.031 mg/kg, qd administered for 5 days relative to control", "type": "functional", "conditions": "W256, im, 120 h, route intramuscular, read-out: TGI", "in_short": "as §3"}, "W256 [12]": {"test_system": "W256", "assay": "Antitumor activity against rat Walker 256 cells intramuscularly allografted in rat assessed as survival rate at 0.5 mg/kg, qd administered for 5 days", "type": "functional, organism-based", "parameters": "dose 0.5 mg/kg", "in_short": "as §1"}, "Rattus norvegicus [13]": {"test_system": "Rattus norvegicus", "assay": "Toxicity in rat allografted with cytoxan-resistant rat Walker 256 cells intramuscularly assessed as change in body weight at 0.25 mg/kg, qd administered for 5 days", "type": "organism-based", "parameters": "dose 0.25 mg/kg, route intramuscular", "conditions": "in vivo, im, 120 h", "in_short": "as §2"}, "W256 [14]": {"test_system": "W256", "assay": "Antitumor activity against rat Walker 256 cells intramuscularly allografted in rat assessed as survival rate at 0.031 mg/kg, qd administered for 5 days", "type": "functional, organism-based", "parameters": "dose 0.031 mg/kg", "in_short": "as §1"}, "Rattus norvegicus [15]": {"test_system": "Rattus norvegicus", "assay": "Toxicity in rat allografted with rat Walker 256 cells intramuscularly assessed as change in body weight at 0.062 mg/kg, qd administered for 5 days", "type": "organism-based", "parameters": "dose 0.062 mg/kg, route intramuscular", "conditions": "in vivo, im, 120 h", "in_short": "as §2"}, "W256 [16]": {"test_system": "W256", "assay": "Antitumor activity against rat Walker 256 cells intramuscularly allografted in rat assessed as survival rate at 0.25 mg/kg, qd administered for 5 days", "type": "functional, organism-based", "parameters": "dose 0.25 mg/kg", "in_short": "as §1"}, "Rattus norvegicus [17]": {"test_system": "Rattus norvegicus", "assay": "Toxicity in rat allografted with rat Walker 256 cells intramuscularly assessed as change in body weight at 2 mg/kg, qd administered for 5 days", "type": "organism-based", "parameters": "dose 2 mg/kg, route intramuscular", "conditions": "in vivo, im, 120 h", "in_short": "as §2"}, "W256 [18]": {"test_system": "W256", "assay": "Antitumor activity against rat Walker 256 cells intramuscularly allografted in rat assessed as tumor growth inhibition at 0.25 mg/kg, qd administered for 5 days relative to control", "type": "functional", "conditions": "W256, im, 120 h, route intramuscular, read-out: TGI", "in_short": "as §3"}, "Rattus norvegicus [19]": {"test_system": "Rattus norvegicus", "assay": "Toxicity in rat allografted with rat Walker 256 cells intramuscularly assessed as change in body weight at 0.031 mg/kg, qd administered for 5 days", "type": "organism-based", "parameters": "dose 0.031 mg/kg, route intramuscular", "conditions": "in vivo, im, 120 h", "in_short": "as §2"}, "Rattus norvegicus [20]": {"test_system": "Rattus norvegicus", "assay": "Toxicity in rat allografted with cytoxan-resistant rat Walker 256 cells intramuscularly assessed as change in body weight at 0.5 mg/kg, qd administered for 5 days", "type": "organism-based", "parameters": "dose 0.5 mg/kg, route intramuscular", "conditions": "in vivo, im, 120 h", "in_short": "as §2"}, "W256 [21]": {"test_system": "W256", "assay": "Antitumor activity against cytoxan-resistant rat Walker 256 cells intramuscularly allografted in rat assessed as tumor growth inhibition at 1 mg/kg, qd administered for 5 days relative to control", "type": "functional", "conditions": "W256, im, 120 h, route intramuscular, read-out: TGI", "in_short": "as §3"}},
  "note": "Active and inactive are the calls of the source. No cut-off for these calls is given here.",
  "data": [
    {"molecule": "C=CCN(CC=C)P(=O)(N1CC1)N1CC1", "values": [
      {"measurement": "Activity", "setting": "Rattus norvegicus [1]", "value": -14, "unit": "g"},
      {"measurement": "Activity", "setting": "W256 [2]", "value": "Active"},
      {"measurement": "Activity", "setting": "Rattus norvegicus [3]", "value": -13, "unit": "g"},
      {"measurement": "Activity", "setting": "Rattus norvegicus [4]", "value": -2, "unit": "g"},
      {"measurement": "Activity", "setting": "Rattus norvegicus [5]", "value": -12, "unit": "g"},
      {"measurement": "Activity", "setting": "Rattus norvegicus [6]", "value": -1, "unit": "g"},
      {"measurement": "Activity", "setting": "Rattus norvegicus [7]", "value": -26, "unit": "g"},
      {"measurement": "Activity", "setting": "W256 [8]", "value": "Active"},
      {"measurement": "ED10", "setting": "W256 [9]", "value": 0.5, "unit": "mg/kg"},
      {"measurement": "inhibition in vivo at 2 mg/kg", "setting": "W256 [10]", "value": 9, "unit": "%"},
      {"measurement": "inhibition in vivo at 0.031 mg/kg", "setting": "W256 [11]", "value": 24, "unit": "%"},
      {"measurement": "Activity", "setting": "W256 [12]", "value": "Active"},
      {"measurement": "Activity", "setting": "Rattus norvegicus [13]", "value": 0, "unit": "g"},
      {"measurement": "Activity", "setting": "W256 [14]", "value": "Active"},
      {"measurement": "Activity", "setting": "Rattus norvegicus [15]", "value": -5, "unit": "g"},
      {"measurement": "Activity", "setting": "W256 [16]", "value": "Active"},
      {"measurement": "Activity", "setting": "Rattus norvegicus [17]", "value": -44, "unit": "g"},
      {"measurement": "inhibition in vivo at 0.25 mg/kg", "setting": "W256 [18]", "value": 0, "unit": "%"},
      {"measurement": "Activity", "setting": "Rattus norvegicus [19]", "value": 0, "unit": "g"},
      {"measurement": "Activity", "setting": "Rattus norvegicus [20]", "value": -13, "unit": "g"},
      {"measurement": "inhibition in vivo at 1 mg/kg", "setting": "W256 [21]", "value": 40, "unit": "%"}
    ]}
  ]
}
